In ChEMBL document CHEMBL1153760, “Identification and structure-activity relationships of chromene-derived selective estrogen receptor modulators for treatment of postmenopausal symptoms” (J Med Chem, 2009):
Active and inactive are the calls of the source. No cut-off for these calls is given here.

Experiments:
Rattus norvegicus [1] = assay: Decrease in plasma cholesterol level in po dosed ovariectomized rat osteopenia model administered daily measured after 2 weeks; type: functional, organism-based
Rattus norvegicus [2] = assay: Metabolic stability in rat assessed as 8-Methoxy-6R-(-)-[4-(2-piperidin-1-ylethoxy)phenyl]-11,12-dihydro-5H-6,13-dioxabenzo[3,4]cyclohepta-[1,2-a]naphthalen-2-ol Tmax at 2 mg/kg, iv administered as single dose by LC-MS/MS analysis; type: ADME, organism-based; design: dose 2 mg/kg, route intravenous; details: in vivo
Method in brief: (§1)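 Single-dose rat pharmacokinetics. IV dosing at 1-3 mg/kg as a solution in 10% β-cyclodextrin; oral gavage at 10 mg/kg as a uniform suspension in 0.5% methylcellulose. Blood (0.5 mL) collected into heparinized tubes by orbital sinus puncture after dosing. Plasma extracted into acetonitrile with an internal standard and analysed by LC-MS-MS against standards to obtain PK parameters.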

Rattus norvegicus [3] = assay: Metabolite Cmax in rats after 2 mg/kg JNJ-1968990 intravenous dose; type: ADME, organism-based; design: dose 2 mg/kg, route intravenous; details: in vivo; method in brief: as §1
Rattus norvegicus [4] = assay: Metabolite Cmax in rats after 10 mg/kg JNJ-1968990 oral dose; type: ADME, organism-based; design: dose 10 mg/kg, route oral; details: in vivo; method in brief: as §1
Estrogen receptor beta = Estrogen receptor beta (Homo sapiens, UniProt Q92731); assay: Inhibition of fluormone ES2 binding to estrogen receptor beta after 1 hr by fluorescence polarization assay
Chain of Estrogen receptor beta (Q92731 whole entry): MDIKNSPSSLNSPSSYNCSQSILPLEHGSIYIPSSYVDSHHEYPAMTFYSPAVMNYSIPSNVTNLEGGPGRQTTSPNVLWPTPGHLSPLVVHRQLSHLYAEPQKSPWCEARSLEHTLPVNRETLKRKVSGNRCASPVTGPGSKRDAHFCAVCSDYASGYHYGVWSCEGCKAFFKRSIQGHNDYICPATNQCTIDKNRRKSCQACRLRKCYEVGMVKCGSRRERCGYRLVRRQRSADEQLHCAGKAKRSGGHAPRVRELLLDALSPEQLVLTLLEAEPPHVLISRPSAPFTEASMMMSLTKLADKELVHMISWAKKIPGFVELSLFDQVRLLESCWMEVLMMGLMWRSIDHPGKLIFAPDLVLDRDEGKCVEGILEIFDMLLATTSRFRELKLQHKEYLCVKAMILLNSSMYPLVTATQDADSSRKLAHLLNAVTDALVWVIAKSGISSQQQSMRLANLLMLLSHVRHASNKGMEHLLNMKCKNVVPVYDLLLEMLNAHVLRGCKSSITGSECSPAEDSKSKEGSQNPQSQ

[5] = AUC in rat at 10 mg/kg, po administered as single dose by LC-MS/MS analysis; type: ADME, organism-based; design: dose 10 mg/kg, route oral; details: plasma; method in brief: as §1
[6] = Half life in rat at 10 mg/kg, po administered as single dose by LC-MS/MS analysis; type: ADME, organism-based; design: dose 10 mg/kg, route oral; details: in vivo; method in brief: as §1
[7] = Oral bioavailability in rat at 10 mg/kg administered as single dose by LC-MS/MS analysis; type: ADME, organism-based; details: in vivo; method in brief: as §1
[8] = Cmax in rats after 10 mg/kg oral dose; type: ADME, organism-based; design: dose 10 mg/kg, route oral; details: rat, in vivo; method in brief: as §1
Rattus norvegicus [9] = assay: Decrease in bone resorption in ovariectomized rat assessed as decrease in urine deoxypyridinoline level at 0.1 to 1 mg/kg, po administered daily measured after 2 weeks; type: functional, organism-based
Method in brief: (§2)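 Adult (>6 months) female rats, housed singly on a casein-based diet, ovariectomized under sterile conditions and anesthesia; 6-14 per group. From 24 h after surgery, daily oral gavage of an aqueous suspension in 0.5% Methocel for 2 or 6 weeks. […] Urine deoxypyridinoline measured as bone-resorption marker.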

Rattus norvegicus [10] = assay: Metabolic stability in rat assessed as 8-Methoxy-6R-(-)-[4-(2-piperidin-1-ylethoxy)phenyl]-11,12-dihydro-5H-6,13-dioxabenzo[3,4]cyclohepta-[1,2-a]naphthalen-2-ol Tmax at 10 mg/kg, po administered as single dose by LC-MS/MS analysis; type: ADME, organism-based; design: dose 10 mg/kg, route oral; details: in vivo; method in brief: as §1
Estrogen receptor [11] = molecular target: T1, Estrogen receptor (Homo sapiens, UniProt P03372); assay: Displacement of radiolabeled estrogen from estrogen receptor alpha by scintillation counting
T1 sequence (P03372 whole entry): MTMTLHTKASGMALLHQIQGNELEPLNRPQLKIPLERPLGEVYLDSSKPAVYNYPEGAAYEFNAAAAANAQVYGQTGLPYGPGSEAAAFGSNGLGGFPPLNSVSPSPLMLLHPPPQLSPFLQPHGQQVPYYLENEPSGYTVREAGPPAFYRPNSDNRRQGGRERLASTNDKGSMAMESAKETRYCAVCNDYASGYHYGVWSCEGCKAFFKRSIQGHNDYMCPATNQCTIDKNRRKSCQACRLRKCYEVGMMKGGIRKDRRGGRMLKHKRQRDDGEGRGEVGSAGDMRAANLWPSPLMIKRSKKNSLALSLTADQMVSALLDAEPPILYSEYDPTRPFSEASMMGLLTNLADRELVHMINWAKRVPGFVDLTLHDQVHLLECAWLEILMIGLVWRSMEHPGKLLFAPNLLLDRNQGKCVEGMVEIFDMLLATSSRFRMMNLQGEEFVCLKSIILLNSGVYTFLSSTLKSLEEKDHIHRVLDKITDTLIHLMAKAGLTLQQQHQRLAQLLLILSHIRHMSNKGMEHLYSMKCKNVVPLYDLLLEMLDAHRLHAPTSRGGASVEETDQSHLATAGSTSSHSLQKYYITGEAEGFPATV

Rattus norvegicus [12] = species on record: Rattus norvegicus; assay: animal or person; type: functional; details: Uterus, 72 h, route oral
[13] = Tmax in rat at 10 mg/kg, po administered as single dose by LC-MS/MS analysis; type: ADME, organism-based; design: dose 10 mg/kg, route oral; details: in vivo; method in brief: as §1
Estrogen receptor [14] = molecular target: T1, Estrogen receptor; assay: Antagonist activity at estrogen receptor in human Ishikawa cells assessed as 17-beta-estradiol-induced alkaline phosphatase activity after 3 days by chemiluminescence assay; type: functional, cell-based
Rattus norvegicus [15] = assay: Estrogenic activity in ovariectomized rat assessed as minor increase in uterine epithelial thickness at 0.1 to 1 mg/kg, po administered daily measured after 6 week by immunohistochemical analysis; type: functional, organism-based
Rattus norvegicus [16] = assay: Increase in uterine weight in po dosed ovariectomized rat osteopenia model administered daily measured after 2 weeks; type: functional, organism-based
Rattus norvegicus [17] = assay: Metabolic stability in rat assessed as 2-Methoxy-5R-(-)-[4-(2-piperidin-1-ylethoxy)-phenyl]-11,12-dihydro-5H-6,13-dioxabenzo[3,4]cyclohepta[1,2-a]-naphthalen-8-ol Tmax at 2 mg/kg, iv administered as single dose by LC-MS/MS analysis; type: ADME, organism-based; design: dose 2 mg/kg, route intravenous; details: in vivo; method in brief: as §1
Rattus norvegicus [18] = assay: Increase in vaginal secretion in ovariectomized rat at 0.1 to 1 mg/kg, po administered daily measured after 2 weeks by cytology analysis; type: functional, organism-based
Method in brief: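 Ovariectomized adult female rats dosed daily by oral gavage (0.5% Methocel suspension) for 2 or 6 weeks from 24 h after surgery. Vaginal fluid collected with a cotton swab and its absolute weight determined per animal.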

Rattus norvegicus [19] = assay: Increase in vaginal fluidity in ovariectomized rat at 1.4 mg/kg, po administered daily measured after 6 weeks by cytology analysis; type: functional, organism-based; design: dose 1.4 mg/kg
Rattus norvegicus [20] = assay: Metabolic stability in rat assessed as 2-Methoxy-5R-(-)-[4-(2-piperidin-1-ylethoxy)-phenyl]-11,12-dihydro-5H-6,13-dioxabenzo[3,4]cyclohepta[1,2-a]-naphthalen-8-ol Tmax at 10 mg/kg, po administered as single dose by LC-MS/MS analysis; type: ADME, organism-based; design: dose 10 mg/kg, route oral; details: in vivo; method in brief: as §1
Rattus norvegicus [21] = assay: Metabolic stability in rat assessed as (R)-5-[4-(2-Dimethylamino-ethoxy)-phenyl]-11,12-dihydro-5H-6,13-dioxa-benzo[3,4]cyclohepta[1,2-a]naphthalene-2,8-diol Tmax at 2 mg/kg, iv administered as single dose by LC-MS/MS analysis; type: ADME, organism-based; design: dose 2 mg/kg, route intravenous; details: in vivo; method in brief: as §1
Rattus norvegicus [22] = assay: Metabolite Cmax in rats after 10 mg/kg JNJ-26529152 oral dose; type: ADME, organism-based; design: dose 10 mg/kg, route oral; details: in vivo; method in brief: as §1
Rattus norvegicus [23] = assay: Metabolite Cmax in rats after 10 mg/kg JNJ-26529126 oral dose; type: ADME, organism-based; design: dose 10 mg/kg, route oral; details: in vivo; method in brief: as §1
Rattus norvegicus [24] = assay: Decrease in bone resorption in ovariectomized rat assessed as decrease in urine deoxypyridinoline level at 0.1 mg/kg, po administered daily measured after 2 weeks; type: functional, organism-based; design: dose 0.1 mg/kg; method in brief: as §2
Rattus norvegicus [25] = assay: Metabolic stability in rat assessed as (R)-5-[4-(2-Dimethylamino-ethoxy)-phenyl]-11,12-dihydro-5H-6,13-dioxa-benzo[3,4]cyclohepta[1,2-a]naphthalene-2,8-diol Tmax at 10 mg/kg, po administered as single dose by LC-MS/MS analysis; type: ADME, organism-based; design: dose 10 mg/kg, route oral; details: in vivo; method in brief: as §1

| Cmax_metabolite (Rattus norvegicus [3]) | Cmax_metabolite (Rattus norvegicus [4]) | IC50 (Estrogen receptor beta) | AUC [5] | half-life [6] | bioavailability [7] | Cmax [8] | IC50 (Estrogen receptor [11]) | Tmax [13] | IC50 (Estrogen receptor [14]) | SMILES | Activity (Rattus norvegicus [1]) | Activity (Rattus norvegicus [9]) | inhibition in vivo at 1 mg/kg (Rattus norvegicus [12]) | Activity (Rattus norvegicus [15]) | Activity (Rattus norvegicus [16]) | other results |
| --- | --- | --- | --- | --- | --- | --- | --- | --- | --- | --- | --- | --- | --- | --- | --- | --- |
| 7.6 ng/mL | 33.3 ng/mL | 7 nM | 6920 ng·h/mL | 19.8 h | 58% | 219 ng/mL | 9 nM | 6 h | 259 nM | COc1ccc2c(c1)O[C@H](c1ccc(OCCN3CCCCC3)cc1)C1=C2CCOc2cc(O)ccc21 | Active | Active | 99% | Active | inactive | Tmax (Rattus norvegicus [2]): 8 h; Tmax (Rattus norvegicus [10]): 6 h |
| 15.2 ng/mL | 91.4 ng/mL | 99 nM | 6730 ng·h/mL | 18.6 h | 61% | 228 ng/mL | 5.8 nM | 6 h | 76 nM | COc1ccc2c(c1)OCCC1=C2[C@@H](c2ccc(OCCN3CCCCC3)cc2)Oc2cc(O)ccc21 | Active | Active | 130% | Active | inactive | Tmax (Rattus norvegicus [17]): 8 h; Activity (Rattus norvegicus [18]): inactive; Activity (Rattus norvegicus [19]): Active; Tmax (Rattus norvegicus [20]): 8 h |
| 1.6 ng/mL | 3.9 ng/mL | 21 nM | 1010 ng·h/mL | 4.8 h | 11% | 91 ng/mL | 1.1 nM | 5 h | 0.2 nM | Oc1ccc2c(c1)O[C@H](c1ccc(OCCN3CCCCC3)cc1)C1=C2CCOc2cc(O)ccc21 | – | – | 135% | – | inactive | Tmax (Rattus norvegicus [21]): 8 h; Cmax_metabolite (Rattus norvegicus [22]): 12 ng/mL; Cmax_metabolite (Rattus norvegicus [23]): 14 ng/mL; Activity (Rattus norvegicus [24]): Active; Tmax (Rattus norvegicus [25]): 6 h |
